Laboratory results: ChEMBL document CHEMBL5712886, “Discovery and Characterization of GSK2801, a Selective Chemical Probe for the Bromodomains BAZ2A and BAZ2B” (J Med Chem, 2016)
Activity calls are given as the source filed them. No cut-off for these calls is given here.

Experiments:
[1] = target: Nuclear body protein SP140 (Homo sapiens) (UniProt Q13342); assay: Binding affinity to biotinylated SP140 (unknown origin) expressed in Escherichia coli at 0.2 to 1 uM by Biolayer Interferometric analysis; details: dose 0.2-1 µM
How it was run: (§1)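 Bromodomains carrying a BirA biotin ligase targeting sequence, coexpressed with BirA in bacteria to give homogeneous in vivo biotin labelling, checked by mass spectrometry. Biotinylated proteins probed by biolayer interferometry with compound at two concentrations, 0.2 and 1.0 μM.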

[2] = target: Transcription intermediary factor 1-beta (Homo sapiens) (UniProt Q13263); assay: Binding affinity to biotinylated TRIM28 (unknown origin) expressed in Escherichia coli at 0.2 to 1 uM by Biolayer Interferometric analysis; details: dose 0.2-1 µM; how it was run: as §1
[3] = target: Nucleosome-remodeling factor subunit BPTF (Homo sapiens) (UniProt Q12830); assay: Binding affinity to biotinylated FALZ (unknown origin) expressed in Escherichia coli at 0.2 to 1 uM by Biolayer Interferometric analysis; details: dose 0.2-1 µM; how it was run: as §1
[4] = target: T1, Bromodomain-containing protein 9 (Homo sapiens) (UniProt Q9H8M2); assay: Binding affinity to biotinylated C-terminal Avi/His-TEV-fused BRD9 (unknown origin) expressed in Escherichia coli by isothermal titration calorimetric analysis
T1 sequence (whole entry): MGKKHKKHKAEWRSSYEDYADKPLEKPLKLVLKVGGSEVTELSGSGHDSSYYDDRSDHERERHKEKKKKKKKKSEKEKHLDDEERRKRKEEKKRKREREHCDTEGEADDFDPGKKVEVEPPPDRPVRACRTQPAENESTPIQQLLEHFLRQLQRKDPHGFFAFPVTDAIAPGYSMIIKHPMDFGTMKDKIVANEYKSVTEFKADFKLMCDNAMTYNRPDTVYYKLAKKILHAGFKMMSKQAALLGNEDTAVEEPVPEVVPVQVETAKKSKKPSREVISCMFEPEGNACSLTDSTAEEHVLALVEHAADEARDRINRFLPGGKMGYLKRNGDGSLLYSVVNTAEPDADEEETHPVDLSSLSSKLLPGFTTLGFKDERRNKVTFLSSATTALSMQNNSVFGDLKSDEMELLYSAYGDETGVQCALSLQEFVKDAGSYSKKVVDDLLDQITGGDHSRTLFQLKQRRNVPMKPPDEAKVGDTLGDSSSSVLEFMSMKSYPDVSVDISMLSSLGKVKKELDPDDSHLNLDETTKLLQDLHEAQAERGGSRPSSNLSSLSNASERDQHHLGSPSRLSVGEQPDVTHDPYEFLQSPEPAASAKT

[5] = target: Chromatin remodeling regulator CECR2 (Homo sapiens) (UniProt Q9BXF3); assay: Binding affinity to biotinylated CECR2 (unknown origin) expressed in Escherichia coli at 0.2 to 1 uM by Biolayer Interferometric analysis; details: dose 0.2-1 µM; how it was run: as §1
[6] = target: Bromodomain-containing protein 2 (Homo sapiens) (UniProt P25440); assay: Binding affinity to biotinylated BRD2 bromodomain-1 (unknown origin) expressed in Escherichia coli at 0.2 to 1 uM by Biolayer Interferometric analysis; details: dose 0.2-1 µM; how it was run: as §1
Bromodomain-containing protein 2 (Homo sapiens), sequence (P25440 whole entry, looked up): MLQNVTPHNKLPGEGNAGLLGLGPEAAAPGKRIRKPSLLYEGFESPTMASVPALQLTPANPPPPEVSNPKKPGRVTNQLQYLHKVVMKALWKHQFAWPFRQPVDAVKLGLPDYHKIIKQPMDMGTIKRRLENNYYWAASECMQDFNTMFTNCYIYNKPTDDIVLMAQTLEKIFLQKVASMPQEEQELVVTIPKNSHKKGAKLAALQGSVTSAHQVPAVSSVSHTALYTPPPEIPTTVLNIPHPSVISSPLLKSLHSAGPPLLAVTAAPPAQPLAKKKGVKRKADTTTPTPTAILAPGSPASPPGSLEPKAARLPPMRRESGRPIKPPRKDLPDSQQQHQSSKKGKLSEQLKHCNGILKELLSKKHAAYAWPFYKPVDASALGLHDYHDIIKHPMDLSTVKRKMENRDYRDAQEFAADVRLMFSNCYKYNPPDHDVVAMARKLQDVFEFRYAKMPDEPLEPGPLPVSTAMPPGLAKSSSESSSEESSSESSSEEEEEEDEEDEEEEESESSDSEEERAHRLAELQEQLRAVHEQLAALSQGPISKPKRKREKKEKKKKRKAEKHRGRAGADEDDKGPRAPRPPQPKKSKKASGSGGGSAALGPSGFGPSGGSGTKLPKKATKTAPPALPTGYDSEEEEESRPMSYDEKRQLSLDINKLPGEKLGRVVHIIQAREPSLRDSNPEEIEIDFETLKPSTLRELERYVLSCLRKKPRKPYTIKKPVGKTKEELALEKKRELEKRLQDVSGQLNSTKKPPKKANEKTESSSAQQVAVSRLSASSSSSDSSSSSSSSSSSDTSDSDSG

[7] = target: Histone acetyltransferase KAT2A (Homo sapiens) (UniProt Q92830); assay: Binding affinity to biotinylated GCN5L2 (unknown origin) expressed in Escherichia coli at 0.2 to 1 uM by Biolayer Interferometric analysis; details: dose 0.2-1 µM; how it was run: as §1
[8] = target: Protein polybromo-1 (Homo sapiens) (UniProt Q86U86); assay: Binding affinity to biotinylated PB1 bromodomain-2 (unknown origin) expressed in Escherichia coli at 0.2 to 1 uM by Biolayer Interferometric analysis; details: dose 0.2-1 µM; how it was run: as §1
Protein polybromo-1 (Homo sapiens), sequence (Q86U86 whole entry): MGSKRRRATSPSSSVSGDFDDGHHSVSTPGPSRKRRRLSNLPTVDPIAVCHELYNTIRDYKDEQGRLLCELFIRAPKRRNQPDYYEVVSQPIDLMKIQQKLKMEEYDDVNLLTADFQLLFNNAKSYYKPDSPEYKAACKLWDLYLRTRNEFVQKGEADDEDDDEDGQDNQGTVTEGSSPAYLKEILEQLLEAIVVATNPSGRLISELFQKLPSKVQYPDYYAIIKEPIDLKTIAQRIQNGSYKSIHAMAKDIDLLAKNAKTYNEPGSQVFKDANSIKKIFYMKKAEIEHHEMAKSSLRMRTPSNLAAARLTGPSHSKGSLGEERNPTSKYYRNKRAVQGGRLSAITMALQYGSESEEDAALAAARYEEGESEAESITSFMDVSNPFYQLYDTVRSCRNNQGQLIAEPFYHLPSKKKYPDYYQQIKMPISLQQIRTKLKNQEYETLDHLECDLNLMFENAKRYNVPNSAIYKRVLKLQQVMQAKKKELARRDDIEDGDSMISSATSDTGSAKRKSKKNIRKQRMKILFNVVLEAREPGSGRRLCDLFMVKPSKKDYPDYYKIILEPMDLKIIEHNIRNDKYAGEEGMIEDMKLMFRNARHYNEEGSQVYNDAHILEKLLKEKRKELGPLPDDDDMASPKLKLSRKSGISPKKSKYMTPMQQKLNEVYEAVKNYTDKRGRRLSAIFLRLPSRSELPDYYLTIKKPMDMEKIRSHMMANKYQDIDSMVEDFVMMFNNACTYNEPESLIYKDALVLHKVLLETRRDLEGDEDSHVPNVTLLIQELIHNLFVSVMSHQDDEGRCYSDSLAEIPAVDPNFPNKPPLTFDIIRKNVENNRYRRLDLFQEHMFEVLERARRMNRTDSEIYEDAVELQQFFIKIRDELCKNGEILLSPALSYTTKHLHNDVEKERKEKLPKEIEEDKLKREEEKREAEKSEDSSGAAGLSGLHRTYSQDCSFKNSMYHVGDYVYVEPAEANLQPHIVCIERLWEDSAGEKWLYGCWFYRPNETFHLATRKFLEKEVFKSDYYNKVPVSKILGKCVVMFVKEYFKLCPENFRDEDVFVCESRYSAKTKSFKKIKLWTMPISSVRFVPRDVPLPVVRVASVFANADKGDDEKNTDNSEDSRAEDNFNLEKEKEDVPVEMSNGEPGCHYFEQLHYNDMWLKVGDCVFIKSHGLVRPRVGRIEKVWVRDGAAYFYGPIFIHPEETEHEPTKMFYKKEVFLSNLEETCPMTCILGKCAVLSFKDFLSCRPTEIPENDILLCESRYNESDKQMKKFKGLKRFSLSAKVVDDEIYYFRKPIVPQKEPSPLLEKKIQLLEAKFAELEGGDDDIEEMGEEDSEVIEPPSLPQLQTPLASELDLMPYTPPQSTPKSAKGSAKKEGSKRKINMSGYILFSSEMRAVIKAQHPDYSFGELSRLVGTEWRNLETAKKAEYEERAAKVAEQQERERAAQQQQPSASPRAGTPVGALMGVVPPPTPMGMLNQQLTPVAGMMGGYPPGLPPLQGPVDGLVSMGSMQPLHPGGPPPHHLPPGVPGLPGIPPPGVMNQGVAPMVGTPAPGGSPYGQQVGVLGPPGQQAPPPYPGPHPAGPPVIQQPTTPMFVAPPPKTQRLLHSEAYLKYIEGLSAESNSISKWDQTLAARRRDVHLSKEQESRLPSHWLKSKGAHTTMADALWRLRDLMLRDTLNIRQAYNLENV

[9] = target: Bromodomain-containing protein 7 (Homo sapiens) (UniProt Q9NPI1); assay: Binding affinity to biotinylated BRD7 (unknown origin) expressed in Escherichia coli at 0.2 to 1 uM by Biolayer Interferometric analysis; details: dose 0.2-1 µM; how it was run: as §1
[10] = target: Histone acetyltransferase KAT2B (Homo sapiens) (UniProt Q92831); assay: Binding affinity to biotinylated PCAF (unknown origin) expressed in Escherichia coli at 0.2 to 1 uM by Biolayer Interferometric analysis; details: dose 0.2-1 µM; how it was run: as §1
[11] = target: ATPase family AAA domain-containing protein 2 (Homo sapiens) (UniProt Q6PL18); assay: Binding affinity to biotinylated ATAD2 (unknown origin) expressed in Escherichia coli at 0.2 to 1 uM by Biolayer Interferometric analysis; details: dose 0.2-1 µM; how it was run: as §1
[12] = target: Bromodomain testis-specific protein (Homo sapiens) (UniProt Q58F21); assay: Binding affinity to biotinylated BRDT bromodomain-1 (unknown origin) expressed in Escherichia coli at 0.2 to 1 uM by Biolayer Interferometric analysis; details: dose 0.2-1 µM; how it was run: as §1
[13] = target: Bromodomain-containing protein 4 (Homo sapiens) (UniProt O60885); assay: Binding affinity to biotinylated BRD4 bromodomain-1 (unknown origin) expressed in Escherichia coli at 0.2 to 1 uM by Biolayer Interferometric analysis; details: dose 0.2-1 µM; how it was run: as §1
[14] = target: Transcription initiation factor TFIID subunit 1 (Homo sapiens) (UniProt P21675); assay: Binding affinity to biotinylated TAF1 bromodomain-1 (unknown origin) expressed in Escherichia coli at 0.2 to 1 uM by Biolayer Interferometric analysis; details: dose 0.2-1 µM; how it was run: as §1
Transcription initiation factor TFIID subunit 1 (Homo sapiens), sequence (P21675 whole entry, the tested form may be a part): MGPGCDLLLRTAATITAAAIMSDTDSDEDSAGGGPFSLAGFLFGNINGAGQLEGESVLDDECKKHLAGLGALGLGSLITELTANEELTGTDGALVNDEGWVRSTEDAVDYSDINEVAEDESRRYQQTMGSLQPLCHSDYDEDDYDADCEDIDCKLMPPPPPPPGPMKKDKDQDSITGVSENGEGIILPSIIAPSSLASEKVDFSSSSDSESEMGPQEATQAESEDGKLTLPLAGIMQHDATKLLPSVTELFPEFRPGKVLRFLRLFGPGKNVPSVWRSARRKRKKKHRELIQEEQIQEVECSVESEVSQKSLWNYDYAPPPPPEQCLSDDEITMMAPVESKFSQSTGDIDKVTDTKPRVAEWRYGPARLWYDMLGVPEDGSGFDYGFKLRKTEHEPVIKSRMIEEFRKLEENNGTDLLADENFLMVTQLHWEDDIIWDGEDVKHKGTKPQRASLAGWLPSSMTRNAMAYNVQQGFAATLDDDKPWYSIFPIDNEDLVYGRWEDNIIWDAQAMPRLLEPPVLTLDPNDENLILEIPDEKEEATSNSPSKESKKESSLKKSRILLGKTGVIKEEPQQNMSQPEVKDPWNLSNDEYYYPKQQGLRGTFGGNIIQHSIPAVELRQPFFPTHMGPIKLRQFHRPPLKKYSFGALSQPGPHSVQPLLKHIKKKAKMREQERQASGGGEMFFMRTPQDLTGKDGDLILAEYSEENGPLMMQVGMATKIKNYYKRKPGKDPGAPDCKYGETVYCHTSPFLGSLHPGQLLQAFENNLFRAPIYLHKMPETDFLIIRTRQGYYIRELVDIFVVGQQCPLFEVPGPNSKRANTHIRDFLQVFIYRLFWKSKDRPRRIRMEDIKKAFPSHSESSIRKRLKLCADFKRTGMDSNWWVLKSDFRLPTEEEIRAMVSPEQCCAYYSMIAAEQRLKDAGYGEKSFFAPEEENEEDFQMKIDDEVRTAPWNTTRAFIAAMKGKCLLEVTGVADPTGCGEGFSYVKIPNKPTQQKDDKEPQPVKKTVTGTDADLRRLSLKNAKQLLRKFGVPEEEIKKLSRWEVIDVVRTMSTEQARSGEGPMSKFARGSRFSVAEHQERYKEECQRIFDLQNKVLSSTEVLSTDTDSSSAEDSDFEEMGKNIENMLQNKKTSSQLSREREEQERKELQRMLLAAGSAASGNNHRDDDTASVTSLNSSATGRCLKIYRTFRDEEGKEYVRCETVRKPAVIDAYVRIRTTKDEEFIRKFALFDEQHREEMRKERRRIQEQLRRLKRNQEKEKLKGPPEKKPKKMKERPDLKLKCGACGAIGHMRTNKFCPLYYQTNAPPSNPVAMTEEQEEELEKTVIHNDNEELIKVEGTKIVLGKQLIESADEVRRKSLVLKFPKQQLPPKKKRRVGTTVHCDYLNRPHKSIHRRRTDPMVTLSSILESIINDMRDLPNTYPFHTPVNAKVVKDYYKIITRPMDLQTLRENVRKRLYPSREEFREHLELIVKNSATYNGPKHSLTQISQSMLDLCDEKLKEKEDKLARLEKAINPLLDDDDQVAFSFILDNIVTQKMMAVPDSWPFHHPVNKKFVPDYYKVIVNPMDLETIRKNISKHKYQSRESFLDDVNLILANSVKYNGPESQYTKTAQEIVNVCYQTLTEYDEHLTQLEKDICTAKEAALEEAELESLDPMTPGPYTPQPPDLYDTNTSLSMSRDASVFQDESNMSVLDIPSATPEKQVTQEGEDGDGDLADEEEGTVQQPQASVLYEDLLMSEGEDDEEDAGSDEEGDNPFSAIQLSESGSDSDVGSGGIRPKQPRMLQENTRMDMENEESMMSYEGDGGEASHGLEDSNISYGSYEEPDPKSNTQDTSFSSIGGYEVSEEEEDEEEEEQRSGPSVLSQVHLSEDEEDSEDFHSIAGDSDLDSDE

[15] = target: ATPase family AAA domain-containing protein 2B (Homo sapiens) (UniProt Q9ULI0); assay: Binding affinity to biotinylated KIAA1240 (unknown origin) expressed in Escherichia coli at 0.2 to 1 uM by Biolayer Interferometric analysis; details: dose 0.2-1 µM; how it was run: as §1
[16] = target: Histone acetyltransferase p300 (Homo sapiens) (UniProt Q09472); assay: Binding affinity to biotinylated EP300 (unknown origin) expressed in Escherichia coli at 0.2 to 1 uM by Biolayer Interferometric analysis; details: dose 0.2-1 µM; how it was run: as §1
[17] = target: Bromodomain-containing protein 4 (Homo sapiens) (UniProt O60885); assay: Binding affinity to biotinylated BRD4 bromodomain-2 (unknown origin) expressed in Escherichia coli at 0.2 to 1 uM by Biolayer Interferometric analysis; details: dose 0.2-1 µM; how it was run: as §1
[18] = target: Bromodomain-containing protein 3 (Homo sapiens) (UniProt Q15059); assay: Binding affinity to biotinylated BRD3 bromodomain-2 (unknown origin) expressed in Escherichia coli at 0.2 to 1 uM by Biolayer Interferometric analysis; details: dose 0.2-1 µM; how it was run: as §1
Bromodomain-containing protein 3 (Homo sapiens), sequence (Q15059 2-726 limits assumed): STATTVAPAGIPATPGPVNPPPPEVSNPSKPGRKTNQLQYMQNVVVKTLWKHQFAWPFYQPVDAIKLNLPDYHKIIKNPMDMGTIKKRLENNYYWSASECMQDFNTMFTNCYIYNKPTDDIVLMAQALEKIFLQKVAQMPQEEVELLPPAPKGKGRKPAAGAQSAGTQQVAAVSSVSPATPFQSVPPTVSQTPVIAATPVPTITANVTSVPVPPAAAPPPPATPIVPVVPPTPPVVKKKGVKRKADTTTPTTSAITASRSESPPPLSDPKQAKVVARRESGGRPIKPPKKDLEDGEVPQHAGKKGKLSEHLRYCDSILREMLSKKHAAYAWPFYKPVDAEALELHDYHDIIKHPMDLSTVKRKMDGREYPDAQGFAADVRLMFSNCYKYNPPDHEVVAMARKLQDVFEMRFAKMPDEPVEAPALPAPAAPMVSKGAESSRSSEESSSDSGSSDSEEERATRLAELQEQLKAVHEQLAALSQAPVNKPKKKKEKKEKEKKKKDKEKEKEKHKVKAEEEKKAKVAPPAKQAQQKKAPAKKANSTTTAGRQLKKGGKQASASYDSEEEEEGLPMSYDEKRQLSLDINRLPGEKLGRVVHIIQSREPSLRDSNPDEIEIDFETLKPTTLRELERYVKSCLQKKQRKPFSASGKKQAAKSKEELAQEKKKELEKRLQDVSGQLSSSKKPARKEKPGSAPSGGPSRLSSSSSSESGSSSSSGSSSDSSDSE

[19] = target: Tyrosine-protein kinase BAZ1B (Homo sapiens) (UniProt Q9UIG0); assay: Binding affinity to biotinylated BAZ1B (unknown origin) expressed in Escherichia coli at 0.2 to 1 uM by Biolayer Interferometric analysis; details: dose 0.2-1 µM; how it was run: as §1
[20] = target: Bromodomain-containing protein 1 (Homo sapiens) (UniProt O95696); assay: Binding affinity to biotinylated BRD1 (unknown origin) expressed in Escherichia coli at 0.2 to 1 uM by Biolayer Interferometric analysis; details: dose 0.2-1 µM; how it was run: as §1
[21] = target: Bromodomain and WD repeat-containing protein 1 (Homo sapiens) (UniProt Q9NSI6); assay: Binding affinity to biotinylated WDR9 (unknown origin) expressed in Escherichia coli at 0.2 to 1 uM by Biolayer Interferometric analysis; details: dose 0.2-1 µM; how it was run: as §1
[22] = target: Transcription initiation factor TFIID subunit 1 (Homo sapiens) (UniProt P21675); assay: Binding affinity to biotinylated TAF1 bromodomain-2 (unknown origin) expressed in Escherichia coli at 0.2 to 1 uM by Biolayer Interferometric analysis; details: dose 0.2-1 µM; how it was run: as §1
[23] = target: Transcription intermediary factor 1-alpha (Homo sapiens) (UniProt O15164); assay: Binding affinity to biotinylated TIF1 bromodomain-1 (unknown origin) expressed in Escherichia coli at 0.2 to 1 uM by Biolayer Interferometric analysis; details: dose 0.2-1 µM; how it was run: as §1
[24] = target: Protein polybromo-1 (Homo sapiens) (UniProt Q86U86); assay: Binding affinity to biotinylated PB1 bromodomain-6 (unknown origin) expressed in Escherichia coli at 0.2 to 1 uM by Biolayer Interferometric analysis; details: dose 0.2-1 µM; how it was run: as §1
[25] = target: Bromodomain and WD repeat-containing protein 3 (Homo sapiens) (UniProt Q6RI45); assay: Binding affinity to biotinylated BRWD3 bromodomain-2 (unknown origin) expressed in Escherichia coli at 0.2 to 1 uM by Biolayer Interferometric analysis; details: dose 0.2-1 µM; how it was run: as §1
[26] = target: Transcription initiation factor TFIID subunit 1-like (Homo sapiens) (UniProt Q8IZX4); assay: Binding affinity to biotinylated TAF1L bromodomain-1 (unknown origin) expressed in Escherichia coli at 0.2 to 1 uM by Biolayer Interferometric analysis; details: dose 0.2-1 µM; how it was run: as §1
[27] = target: Bromodomain testis-specific protein (Homo sapiens) (UniProt Q58F21); assay: Binding affinity to biotinylated BRDT bromodomain-2 (unknown origin) expressed in Escherichia coli at 0.2 to 1 uM by Biolayer Interferometric analysis; details: dose 0.2-1 µM; how it was run: as §1
[28] = target: Bromodomain-containing protein 2 (Homo sapiens) (UniProt P25440); assay: Binding affinity to biotinylated BRD2 bromodomain-2 (unknown origin) expressed in Escherichia coli at 0.2 to 1 uM by Biolayer Interferometric analysis; details: dose 0.2-1 µM; how it was run: as §1
[29] = target: T1, Bromodomain-containing protein 9 (Homo sapiens); assay: Binding affinity to biotinylated BRD9 (unknown origin) expressed in Escherichia coli at 0.2 to 1 uM by Biolayer Interferometric analysis; details: dose 0.2-1 µM; how it was run: as §1
[30] = target: Protein polybromo-1 (Homo sapiens) (UniProt Q86U86); assay: Binding affinity to biotinylated PB1 bromodomain-4 (unknown origin) expressed in Escherichia coli at 0.2 to 1 uM by Biolayer Interferometric analysis; details: dose 0.2-1 µM; how it was run: as §1
Peregrin (Homo sapiens) = Peregrin (Homo sapiens) (UniProt P55201); assay: Binding affinity to biotinylated BRPF1 bromodomain-1 (unknown origin) expressed in Escherichia coli at 0.2 to 1 uM by Biolayer Interferometric analysis; details: dose 0.2-1 µM; how it was run: as §1
[31] = target: Histone-lysine N-methyltransferase ASH1L (Homo sapiens) (UniProt Q9NR48); assay: Binding affinity to biotinylated ASH1L bromodomain (unknown origin) expressed in Escherichia coli at 0.2 to 1 uM by Biolayer Interferometric analysis; details: dose 0.2-1 µM; how it was run: as §1
[32] = target: Protein polybromo-1 (Homo sapiens) (UniProt Q86U86); assay: Binding affinity to biotinylated PB1 bromodomain-5 (unknown origin) expressed in Escherichia coli at 0.2 to 1 uM by Biolayer Interferometric analysis; details: dose 0.2-1 µM; how it was run: as §1
[33] = target: SWI/SNF-related matrix-associated actin-dependent regulator of chromatin subfamily A member 2 (Homo sapiens, UniProt P51531); assay: Binding affinity to biotinylated SMARCA2 (unknown origin) expressed in Escherichia coli at 0.2 to 1 uM by Biolayer Interferometric analysis; details: dose 0.2-1 µM; how it was run: as §1
[34] = target: Protein polybromo-1 (Homo sapiens) (UniProt Q86U86); assay: Binding affinity to biotinylated PB1 bromodomain-1 (unknown origin) expressed in Escherichia coli at 0.2 to 1 uM by Biolayer Interferometric analysis; details: dose 0.2-1 µM; how it was run: as §1
[35] = target: CREB-binding protein (Homo sapiens) (UniProt Q92793); assay: Binding affinity to biotinylated CREBBP (unknown origin) expressed in Escherichia coli at 0.2 to 1 uM by Biolayer Interferometric analysis; details: dose 0.2-1 µM; how it was run: as §1
[36] = target: SWI/SNF-related matrix-associated actin-dependent regulator of chromatin subfamily A member 4 (Homo sapiens, UniProt P51532); assay: Binding affinity to biotinylated SMARCA4 (unknown origin) expressed in Escherichia coli at 0.2 to 1 uM by Biolayer Interferometric analysis; details: dose 0.2-1 µM; how it was run: as §1
[37] = target: PH-interacting protein (Homo sapiens) (UniProt Q8WWQ0); assay: Binding affinity to biotinylated PHIP (unknown origin) expressed in Escherichia coli at 0.2 to 1 uM by Biolayer Interferometric analysis; details: dose 0.2-1 µM; how it was run: as §1
[38] = target: Bromodomain-containing protein 3 (Homo sapiens) (UniProt Q15059); assay: Binding affinity to biotinylated BRD3 bromodomain-1 (unknown origin) expressed in Escherichia coli at 0.2 to 1 uM by Biolayer Interferometric analysis; details: dose 0.2-1 µM; how it was run: as §1

CCCOc1ccn2c(C(C)=O)cc(-c3ccccc3S(C)(=O)=O)c2c1
Activity [1]: inactive | Activity [2]: inactive | Activity [3]: inactive | Kb [4]: 0.826 10^6/M | Activity [5]: inactive | Activity [6]: inactive | Activity [7]: inactive | Activity [8]: inactive | Activity [9]: inactive | Activity [10]: inactive | Activity [11]: inactive | Activity [12]: inactive | Activity [13]: inactive | Activity [14]: inactive | Activity [15]: inactive | Activity [16]: inactive | Activity [17]: inactive | Activity [18]: inactive | Activity [19]: inactive | Activity [20]: inactive | Activity [21]: inactive | Activity [22]: inactive | Activity [23]: inactive | Activity [24]: inactive | Activity [25]: inactive | Activity [26]: inactive | Activity [27]: inactive | Activity [28]: inactive | Activity [29]: Active | Activity [30]: inactive | Activity (Peregrin (Homo sapiens)): inactive | Activity [31]: inactive | Activity [32]: inactive | Activity [33]: inactive | Activity [34]: inactive | Activity [35]: inactive | Activity [36]: inactive | Activity [37]: inactive | Activity [38]: inactive
